Experimental data reported in ChEMBL document CHEMBL2016568, “Bromophenols as inhibitors of protein tyrosine phosphatase 1B with antidiabetic properties” (Bioorg Med Chem Lett, 2012).

Assays:
[1] = molecular target: T1, Tyrosine-protein phosphatase non-receptor type 1 (Homo sapiens) (UniProt P18031); test: Inhibition of GST-tagged human recombinant PTB1B using pNPP as substrate at 20 ug/ml after 3 mins
T1 sequence (whole entry): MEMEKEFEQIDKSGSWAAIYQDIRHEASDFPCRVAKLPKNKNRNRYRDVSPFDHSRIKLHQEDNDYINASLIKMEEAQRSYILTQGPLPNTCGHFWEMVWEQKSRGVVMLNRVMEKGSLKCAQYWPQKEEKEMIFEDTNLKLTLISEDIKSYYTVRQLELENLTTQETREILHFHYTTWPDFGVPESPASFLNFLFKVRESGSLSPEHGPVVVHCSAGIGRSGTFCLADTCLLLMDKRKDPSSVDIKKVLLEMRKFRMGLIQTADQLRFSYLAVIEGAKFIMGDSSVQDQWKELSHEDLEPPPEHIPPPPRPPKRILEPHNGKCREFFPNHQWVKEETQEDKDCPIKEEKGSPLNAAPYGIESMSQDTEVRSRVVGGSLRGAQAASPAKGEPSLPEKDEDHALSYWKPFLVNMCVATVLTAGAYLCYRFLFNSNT

[2] = molecular target: T1, Tyrosine-protein phosphatase non-receptor type 1 (Homo sapiens); test: Inhibition of GST-tagged human recombinant PTB1B using pNPP as substrate at 5 ug/ml after 3 mins
[3] = molecular target: T2, Tyrosine-protein phosphatase non-receptor type 1 (Homo sapiens, UniProt P18031); test: Inhibition of GST-tagged human recombinant PTB1B using pNPP as substrate after 3 mins
T2 sequence (P18031 whole entry): T1 sequence (whole entry)

[4] = molecular target: T3, Tyrosine-protein phosphatase non-receptor type 2 (Homo sapiens, UniProt P17706); test: Inhibition of TCPTP after 3 mins
T3 sequence (P17706 whole entry): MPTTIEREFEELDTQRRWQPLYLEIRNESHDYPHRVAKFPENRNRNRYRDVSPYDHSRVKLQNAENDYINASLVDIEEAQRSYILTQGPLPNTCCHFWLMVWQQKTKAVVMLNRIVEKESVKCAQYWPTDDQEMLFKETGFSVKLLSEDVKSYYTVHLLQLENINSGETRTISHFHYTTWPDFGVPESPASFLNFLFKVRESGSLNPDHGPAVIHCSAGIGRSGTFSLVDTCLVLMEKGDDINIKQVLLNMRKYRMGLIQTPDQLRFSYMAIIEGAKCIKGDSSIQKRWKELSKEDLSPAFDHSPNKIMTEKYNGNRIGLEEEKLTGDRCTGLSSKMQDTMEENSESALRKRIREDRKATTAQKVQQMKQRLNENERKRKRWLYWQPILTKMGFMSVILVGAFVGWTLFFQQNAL
In short: (§1)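 Selectivity assays run in the same system as PTP1B. Enzyme and inhibitor preincubated 3 min at 4 °C, then the reaction started by adding substrate. OMFP used as substrate for SHP1, SHP2 and LAR. IC50 derived by Hill-equation fit of percent inhibition against inhibitor concentration.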

[5] = molecular target: T4, Tyrosine-protein phosphatase non-receptor type 11 (Homo sapiens, UniProt Q06124); test: Inhibition of SHP2 using OMFP as substrate after 3 mins; in short: as §1
T4 sequence (Q06124 whole entry): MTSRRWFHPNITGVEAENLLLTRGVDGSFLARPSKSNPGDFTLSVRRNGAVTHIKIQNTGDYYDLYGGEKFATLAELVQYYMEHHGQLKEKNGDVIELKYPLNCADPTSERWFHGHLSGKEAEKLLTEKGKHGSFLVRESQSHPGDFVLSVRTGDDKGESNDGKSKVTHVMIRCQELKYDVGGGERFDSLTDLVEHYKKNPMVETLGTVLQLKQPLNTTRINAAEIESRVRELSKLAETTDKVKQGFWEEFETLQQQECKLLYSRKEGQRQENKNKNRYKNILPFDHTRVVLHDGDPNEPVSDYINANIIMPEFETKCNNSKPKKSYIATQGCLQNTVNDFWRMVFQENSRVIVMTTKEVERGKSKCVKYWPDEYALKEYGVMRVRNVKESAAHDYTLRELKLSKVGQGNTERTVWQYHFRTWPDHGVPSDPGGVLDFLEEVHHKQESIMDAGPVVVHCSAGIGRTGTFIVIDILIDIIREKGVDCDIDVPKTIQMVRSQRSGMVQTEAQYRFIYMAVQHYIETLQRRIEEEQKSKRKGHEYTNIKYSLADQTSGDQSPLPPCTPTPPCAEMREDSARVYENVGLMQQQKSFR

[6] = molecular target: Tyrosine-protein phosphatase non-receptor type 6 (Homo sapiens, UniProt P29350); test: Inhibition of SHP1 using OMFP as substrate after 3 mins; in short: as §1
[7] = molecular target: Receptor-type tyrosine-protein phosphatase F (Homo sapiens, UniProt P10586); test: Inhibition of LAR using OMFP as substrate after 3 mins; in short: as §1
[8] = test system: Mus musculus; test: Antihyperglycemic activity in C57BL/Ks db/db mouse assessed as reduction of plasma glucose level at 50 mg/kg, po after 2 to 6 weeks by glucometer relative to control; type: functional; design: scale not given: the % may be the effect or the level left
In short: (§2)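 db/db mice (C57BL/Ks, 10 weeks old, n = 8 per group) given compound orally in 0.5% sodium carboxymethyl cellulose for six weeks, with a vehicle model group. Postprandial blood glucose read weekly by glucometer. Baseline, 2-week and 6-week values given as mean ± SD. Percent decrease reported at 6 weeks, with statistics against the model group.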

[9] = test system: Mus musculus; test: Antihyperglycemic activity in C57BL/Ks db/db mouse assessed as reduction of plasma glucose level at 25 mg/kg, po after 2 to 6 weeks by glucometer relative to control; type: functional; design: scale not given: the % may be the effect or the level left; in short: as §2
[10] = test system: Mus musculus; test: Antihyperglycemic activity in C57BL/Ks db/db mouse assessed as reduction of glycosylated hemoglobin level using HbA1c reagent at 50 mg/kg, po after 2 to 6 weeks relative to control; type: functional; design: scale not given: the % may be the effect or the level left
In short: (§3)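 HbA1c measured in C57BL/Ks db/db mice (n = 8 per group, 10 weeks old at start). Mice received oral doses suspended in 0.5% sodium carboxymethyl cellulose for six weeks, alongside a vehicle-treated model group. Results given as mean ± SD, compared against the model group.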

[11] = test system: Mus musculus; test: Antihyperglycemic activity in C57BL/Ks db/db mouse assessed as reduction of glycosylated hemoglobin level using HbA1c reagent at 25 mg/kg, po after 2 to 6 weeks relative to control; type: functional; design: scale not given: the % may be the effect or the level left; in short: as §3
[12] = test system: Mus musculus; test: Antidyslipidemic activity in C57BL/Ks db/db mouse assessed as reduction of triacylglycerol level at 50 mg/kg, po after 2 weeks (reference value: 1.24 +/- 0.12 mmol/L); type: functional
[13] = test system: Mus musculus; test: Antidyslipidemic activity in C57BL/Ks db/db mouse assessed as reduction of triacylglycerol level at 25 mg/kg, po after 2 weeks (reference value: 1.24 +/- 0.12 mmol/L); type: functional
[14] = test system: Mus musculus; test: Antidyslipidemic activity in C57BL/Ks db/db mouse assessed as reduction of triacylglycerol level at 50 mg/kg, po after 6 weeks (reference value: 1.56 +/- 0.17 mmol/L); type: functional
[15] = test system: Mus musculus; test: Antidyslipidemic activity in C57BL/Ks db/db mouse assessed as reduction of triacylglycerol level at 25 mg/kg, po after 6 weeks (reference value: 1.56 +/- 0.17 mmol/L); type: functional
[16] = test system: Mus musculus; test: Antidyslipidemic activity in C57BL/Ks db/db mouse assessed as reduction of total cholesterol level at 50 mg/kg, po after 2 weeks (reference value: 9.8 +/- 0.7 mmol/L); type: functional
[17] = test system: Mus musculus; test: Antidyslipidemic activity in C57BL/Ks db/db mouse assessed as reduction of total cholesterol level at 25 mg/kg, po after 2 weeks (reference value: 9.8 +/- 0.7 mmol/L); type: functional
[18] = test system: Mus musculus; test: Antidyslipidemic activity in C57BL/Ks db/db mouse assessed as reduction of total cholesterol level at 50 mg/kg, po after 6 weeks (reference value: 9.2 +/- 1.2 mmol/L); type: functional
[19] = test system: Mus musculus; test: Antidyslipidemic activity in C57BL/Ks db/db mouse assessed as reduction of total cholesterol level at 25 mg/kg, po after 6 weeks (reference value: 9.2 +/- 1.2 mmol/L); type: functional
[20] = species on record: Homo sapiens; test: Selectivity ratio of IC50 for TCPTP to IC50 for GST-tagged human recombinant PTB1B
[21] = species on record: Homo sapiens; test: Selectivity ratio of IC50 for SHP2 to IC50 for GST-tagged human recombinant PTB1B
[22] = species on record: Homo sapiens; test: Selectivity ratio of IC50 for SHP1 to IC50 for GST-tagged human recombinant PTB1B
[23] = species on record: Homo sapiens; test: Selectivity ratio of IC50 for LAR to IC50 for GST-tagged human recombinant PTB1B
[24] = test system: Mus musculus; test: Toxicity in C57BL/Ks db/db mouse at 25 to 50 mg/kg, po after 2 to 6 weeks; type: organism-based; design: route oral; settings: in vivo

Chain of Receptor-type tyrosine-protein phosphatase F (P10586 whole entry): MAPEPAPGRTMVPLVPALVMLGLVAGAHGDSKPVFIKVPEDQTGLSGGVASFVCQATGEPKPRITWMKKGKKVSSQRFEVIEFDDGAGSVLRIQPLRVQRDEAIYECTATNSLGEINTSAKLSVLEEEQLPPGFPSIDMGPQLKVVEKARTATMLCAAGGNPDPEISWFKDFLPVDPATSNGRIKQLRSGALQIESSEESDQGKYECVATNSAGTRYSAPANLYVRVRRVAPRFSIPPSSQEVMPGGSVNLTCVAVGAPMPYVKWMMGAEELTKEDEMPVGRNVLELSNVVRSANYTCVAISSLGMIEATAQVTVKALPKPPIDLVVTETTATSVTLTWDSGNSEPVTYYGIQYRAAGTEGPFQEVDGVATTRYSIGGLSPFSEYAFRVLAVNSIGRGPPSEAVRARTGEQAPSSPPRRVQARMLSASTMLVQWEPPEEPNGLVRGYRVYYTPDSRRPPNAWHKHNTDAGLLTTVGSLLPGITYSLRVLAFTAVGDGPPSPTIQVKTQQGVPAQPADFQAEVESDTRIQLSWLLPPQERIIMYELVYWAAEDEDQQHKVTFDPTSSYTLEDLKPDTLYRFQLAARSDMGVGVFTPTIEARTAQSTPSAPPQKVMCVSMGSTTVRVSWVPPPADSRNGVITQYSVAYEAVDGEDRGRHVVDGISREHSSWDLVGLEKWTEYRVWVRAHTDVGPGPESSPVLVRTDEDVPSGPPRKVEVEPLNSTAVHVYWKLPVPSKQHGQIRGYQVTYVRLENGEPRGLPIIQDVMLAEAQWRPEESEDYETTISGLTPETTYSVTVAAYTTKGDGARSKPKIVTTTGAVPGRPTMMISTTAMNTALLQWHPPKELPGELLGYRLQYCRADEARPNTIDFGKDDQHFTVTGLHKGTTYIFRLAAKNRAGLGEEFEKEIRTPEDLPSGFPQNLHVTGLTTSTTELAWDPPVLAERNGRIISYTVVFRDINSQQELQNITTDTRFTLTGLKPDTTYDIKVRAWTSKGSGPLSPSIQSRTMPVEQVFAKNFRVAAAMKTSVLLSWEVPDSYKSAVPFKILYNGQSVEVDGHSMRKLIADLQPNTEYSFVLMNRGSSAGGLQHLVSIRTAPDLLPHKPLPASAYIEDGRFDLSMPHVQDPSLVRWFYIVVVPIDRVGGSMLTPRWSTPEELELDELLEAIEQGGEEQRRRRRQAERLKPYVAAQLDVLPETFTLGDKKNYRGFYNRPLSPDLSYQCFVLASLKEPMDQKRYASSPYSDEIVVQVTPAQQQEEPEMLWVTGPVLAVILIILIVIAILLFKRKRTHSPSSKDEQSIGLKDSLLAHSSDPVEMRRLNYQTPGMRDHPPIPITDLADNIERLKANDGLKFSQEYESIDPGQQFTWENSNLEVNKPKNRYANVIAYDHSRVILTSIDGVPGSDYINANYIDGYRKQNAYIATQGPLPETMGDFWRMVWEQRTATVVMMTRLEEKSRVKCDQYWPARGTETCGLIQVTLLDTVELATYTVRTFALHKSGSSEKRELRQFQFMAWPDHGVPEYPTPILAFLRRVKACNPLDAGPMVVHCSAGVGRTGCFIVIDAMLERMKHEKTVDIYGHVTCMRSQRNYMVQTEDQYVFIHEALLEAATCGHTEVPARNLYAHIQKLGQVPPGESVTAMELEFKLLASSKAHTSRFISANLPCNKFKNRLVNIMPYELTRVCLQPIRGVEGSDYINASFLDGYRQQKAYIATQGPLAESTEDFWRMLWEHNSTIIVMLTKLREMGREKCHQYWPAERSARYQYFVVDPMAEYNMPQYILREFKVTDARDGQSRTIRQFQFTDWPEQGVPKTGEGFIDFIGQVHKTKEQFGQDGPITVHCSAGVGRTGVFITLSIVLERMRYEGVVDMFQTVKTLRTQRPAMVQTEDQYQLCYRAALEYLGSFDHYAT
Chain of Tyrosine-protein phosphatase non-receptor type 6 (P29350 whole entry): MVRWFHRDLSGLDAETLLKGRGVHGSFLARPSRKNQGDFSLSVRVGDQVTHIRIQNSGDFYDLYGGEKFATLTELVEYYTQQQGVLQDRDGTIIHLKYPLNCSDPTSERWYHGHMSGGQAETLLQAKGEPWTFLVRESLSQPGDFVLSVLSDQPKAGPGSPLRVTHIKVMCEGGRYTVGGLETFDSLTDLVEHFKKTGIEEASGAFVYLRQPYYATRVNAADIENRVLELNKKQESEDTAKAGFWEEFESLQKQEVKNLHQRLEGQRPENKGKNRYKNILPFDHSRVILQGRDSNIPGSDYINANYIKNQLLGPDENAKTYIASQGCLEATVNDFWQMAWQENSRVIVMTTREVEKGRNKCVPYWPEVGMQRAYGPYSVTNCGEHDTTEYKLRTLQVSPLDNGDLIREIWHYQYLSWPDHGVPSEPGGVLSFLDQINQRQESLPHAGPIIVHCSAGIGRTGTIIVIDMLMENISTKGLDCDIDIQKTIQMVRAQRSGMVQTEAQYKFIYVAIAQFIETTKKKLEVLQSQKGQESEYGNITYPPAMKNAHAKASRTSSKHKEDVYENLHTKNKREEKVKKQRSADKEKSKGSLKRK

## O=C(c1cc(O)c(O)c(Br)c1Br)c1c(Br)c(O)c(O)c(Br)c1Br
[1]
  inhibition: 95.1%
[2]
  inhibition: 72.1%
[3]
  IC50: 2.45 µM

## COc1c(Br)c(Br)c(Cc2c(Br)c(Br)c(OC)c(OC)c2Br)c(Br)c1OC
[1]
  inhibition: 96.9%
[2]
  inhibition: 37.9%

## Oc1cc(Br)c(Cc2cc(O)c(O)cc2Br)cc1O
[1]
  inhibition: 20.9%

## COc1cc(C(=O)c2cc(OC)c(OC)c(Br)c2Br)c(Br)c(Br)c1OC
[1]
  inhibition: 21.4%

## COc1c(Br)c(Br)c(C(=O)c2c(Br)c(Br)c(OC)c(OC)c2Br)c(Br)c1OC
[1]
  inhibition: 105%
[2]
  inhibition: 47.8%
[3]
  IC50: 2.02 µM

## O=C(c1ccc(O)c(O)c1)c1ccc(O)c(O)c1
[1]
  inhibition: 13.5%

## COc1ccc(C(=O)c2ccc(OC)c(OC)c2)cc1OC
[1]
  inhibition: 2.72%

## O=C(c1ccc(O)c(O)c1)c1cc(O)c(O)cc1Br
[1]
  inhibition: 11.2%

## Oc1cc(Cc2c(Br)c(O)c(O)c(Br)c2Br)c(Br)c(Br)c1O
[1]
  inhibition: 92.3%
[2]
  inhibition: 45.3%

## COc1cc(Br)c(Cc2cc(OC)c(OC)c(Br)c2Br)cc1OC
[1]
  inhibition: 52.5%
[2]
  inhibition: 40.2%

## COc1ccc(Cc2ccc(OC)c(OC)c2)cc1OC
[1]
  inhibition: 38.4%

## Oc1ccc(Cc2cc(O)c(O)cc2Br)cc1O
[1]
  inhibition: 12.2%

## COc1cc(Br)c(C(=O)c2cc(OC)c(OC)c(Br)c2Br)cc1OC
[1]
  inhibition: 37.5%

## O=C(c1c(Br)c(O)c(O)c(Br)c1Br)c1c(Br)c(O)c(O)c(Br)c1Br
[1]
  inhibition: 78.6%
[2]
  inhibition: 29.2%

## COc1cc(Br)c(Cc2cc(OC)c(OC)cc2Br)cc1OC
[1]
  inhibition: 33.6%

## Oc1c(O)c(Br)c(Cc2c(Br)c(O)c(O)c(Br)c2Br)c(Br)c1Br
[1]
  inhibition: 101%
[2]
  inhibition: 86.7%
[3]
  IC50: 0.68 µM
[4]
  IC50: > 50 µM
[5]
  IC50: > 50 µM
[6]
  IC50: > 50 µM
[7]
  IC50: > 50 µM
[8]
  Activity: 40.4%
[9]
  Activity: 33.5%
[10]
  Activity: 3.05%
[11]
  Activity: 3.05%
[12]
  Activity: 1.28 mmol/L
[13]
  Activity: 1.2 mmol/L
[14]
  Activity: 1.51 mmol/L
[15]
  Activity: 1.45 mmol/L
[16]
  Activity: 7.1 mmol/L
[17]
  Activity: 8.3 mmol/L
[18]
  Activity: 8.4 mmol/L
[19]
  Activity: 9.1 mmol/L
[20]
  Ratio IC50: > 70
[21]
  Ratio IC50: > 70
[22]
  Ratio IC50: > 70
[23]
  Ratio IC50: > 70
[24]
  Activity: Non-toxic

## Oc1ccc(Cc2ccc(O)c(O)c2)cc1O
[1]
  inhibition: 9.27%

## COc1cc(Br)c(C(=O)c2cc(OC)c(OC)cc2Br)cc1OC
[1]
  inhibition: 33.6%

## COc1cc(C(=O)c2c(Br)c(Br)c(OC)c(OC)c2Br)c(Br)c(Br)c1OC
[1]
  inhibition: 69.8%
[2]
  inhibition: 50.6%
[3]
  IC50: 3.26 µM

## O=C(c1cc(O)c(O)c(Br)c1Br)c1cc(O)c(O)c(Br)c1Br
[1]
  inhibition: 20.3%

## COc1ccc(C(=O)c2cc(OC)c(OC)cc2Br)cc1OC
[1]
  inhibition: 13%

## COc1cc(Cc2cc(OC)c(OC)c(Br)c2Br)c(Br)c(Br)c1OC
[1]
  inhibition: 60.4%
[2]
  inhibition: 28.9%

## O=C(c1cc(O)c(O)cc1Br)c1cc(O)c(O)c(Br)c1Br
[1]
  inhibition: 42.7%

## CN(CCOc1ccc(CC2SC(=O)NC2=O)cc1)c1ccccn1 (stereo unspecified) [ROSIGLITAZONE]
[8]
  Activity: 48.4%
[10]
  Activity: 2.56%
[12]
  Activity: 1.06 mmol/L
[14]
  Activity: 1.29 mmol/L
[16]
  Activity: 6.5 mmol/L
[18]
  Activity: 7.7 mmol/L

## COc1cc(Cc2c(Br)c(Br)c(OC)c(OC)c2Br)c(Br)c(Br)c1OC
[1]
  inhibition: 98.7%
[2]
  inhibition: 49.3%

## Oc1cc(Cc2cc(O)c(O)c(Br)c2Br)c(Br)c(Br)c1O
[1]
  inhibition: 91.3%
[2]
  inhibition: 38.9%
[3]
  IC50: 2.42 µM

## Oc1cc(Br)c(Cc2cc(O)c(O)c(Br)c2Br)cc1O
[1]
  inhibition: 40.5%

## O=C(c1cc(O)c(O)cc1Br)c1cc(O)c(O)cc1Br
[1]
  inhibition: 8.74%

## COc1ccc(Cc2cc(OC)c(OC)cc2Br)cc1OC
[1]
  inhibition: 14.4%
